Reference: ChEMBL document CHEMBL2203263, “Discovery of a 4-Azetidinyl-1-thiazoyl-cyclohexane CCR2 Antagonist as a Development Candidate” (ACS Med Chem Lett, 2012)
The source made the active and inactive calls. The calls are words filed in the database; no cut-off is given here.

How the values were obtained:
Cavia porcellus [1] = assay: Cardiotoxicity in anesthetized-Hartley guinea pig assessed as prolongation of corrected QT interval up to cumulative dose of 10 mg/kg, iv by electrocardiographic analysis; format: toxicity, organism-based; design: dose 10 mg/kg, route intravenous; settings: in vivo
Procedure, shortened: (§1)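 Anesthetized guinea pigs received cumulative i.v. doses of 0.1, 0.3, 1, 3 and 10 mg/kg, each as a 5 min infusion at 0, 20, 40, 60 and 80 min. QTc was recorded at each time point as percent change from each animal's baseline. Mean ± SEM, n = 3.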

Cavia porcellus [2] = assay: Cardiotoxicity in iv dosed anesthetized-Hartley guinea pig assessed as prolongation of corrected QT interval by electrocardiographic analysis; format: toxicity, organism-based; settings: in vivo; procedure, shortened: as §1
[3] = molecular target: Voltage-gated inwardly rectifying potassium channel KCNH2 (Homo sapiens, UniProt Q12809); assay: Displacement of [3H]-astemizole from human ERG expressed in HEK293 cells after 1 hr by scintillation counting analysis; format: cell-based
hERG (KCNH2) = hERG (KCNH2) (Homo sapiens, UniProt Q12809); assay: Inhibition of human ERG expressed in HEK-293 cells assessed as K+-selective outward current at 3 uM at -80 mV holding potential after 5 mins by voltage patch-clamp method; format: cell-based, HEK293; settings: HEK-293 cells expressing human ERG
Cavia porcellus [4] = assay: Cardiotoxicity in anesthetized Hartley guinea pig assessed as prolongation of corrected QT interval up to cumulative dose of 10 mg/kg, iv by electrocardiographic analysis; format: toxicity, organism-based; design: dose 10 mg/kg, route intravenous; settings: in vivo; procedure, shortened: as §1
[5] = Plasma concentration in Hartley guinea pig up to cumulative dose of 10 mg/kg, iv by LC-MS-MS analysis; format: ADME, organism-based, Cavia porcellus; design: dose 10 mg/kg, route intravenous; settings: in vivo
Procedure, shortened: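 Plasma drug level was taken from the anesthetized guinea pig QTc study. Dosing was cumulative i.v. (0.1, 0.3, 1, 3, 10 mg/kg), each dose a 5 min infusion at 20 min intervals, up to 10 mg/kg.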

[6] = Cmax in rat at 10 mg/kg, po by LC-MS-MS analysis; format: ADME, organism-based; design: dose 10 mg/kg, route oral; settings: in vivo
Mus musculus [7] = assay: Inhibition of thioglycollate-induced peritonitis in po dosed human CCR2 knock-in/murine CCR2 knockout mouse assessed as inhibition of leukocytes, monocytes/macrophages and T-lymphocytes influx in to peritoneal cavity administered as bid; format: functional
[8] = AUC (last) in rat at 10 mg/kg, po by LC-MS-MS analysis; format: ADME, organism-based; design: time 0 - last, dose 10 mg/kg, route oral; settings: plasma
Canis familiaris [9] = assay: Toxicity in anesthetized dog assessed as effect on electrophysiological parameters up to 10 mg/kg, iv; format: organism-based, Canis lupus familiaris; design: dose 10 mg/kg, route intravenous; settings: in vivo
Canis familiaris [10] = assay: Cardiotoxicity in anesthetized dog assessed as effect on ECG morphology up to 10 mg/kg, iv; format: toxicity, organism-based, Canis lupus familiaris; design: dose 10 mg/kg, route intravenous; settings: in vivo
[11] = molecular target: T1, C-C chemokine receptor type 3 (Homo sapiens) (UniProt P51677); assay: Binding affinity against CCR3 at 25 uM
T1 sequence (whole entry): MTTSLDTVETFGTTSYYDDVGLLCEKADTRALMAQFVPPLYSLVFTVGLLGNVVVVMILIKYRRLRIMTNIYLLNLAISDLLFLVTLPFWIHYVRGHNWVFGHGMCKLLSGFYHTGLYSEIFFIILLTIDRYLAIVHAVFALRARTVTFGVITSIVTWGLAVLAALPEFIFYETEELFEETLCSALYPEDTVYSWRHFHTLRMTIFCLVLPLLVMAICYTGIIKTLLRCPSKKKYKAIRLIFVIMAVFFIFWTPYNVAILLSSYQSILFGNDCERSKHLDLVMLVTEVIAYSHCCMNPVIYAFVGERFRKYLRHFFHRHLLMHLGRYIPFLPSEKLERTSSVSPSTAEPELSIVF

[12] = molecular target: T2, C-C chemokine receptor type 1 (Homo sapiens) (UniProt P32246); assay: Binding affinity against CCR1 at 25 uM
T2 sequence (whole entry): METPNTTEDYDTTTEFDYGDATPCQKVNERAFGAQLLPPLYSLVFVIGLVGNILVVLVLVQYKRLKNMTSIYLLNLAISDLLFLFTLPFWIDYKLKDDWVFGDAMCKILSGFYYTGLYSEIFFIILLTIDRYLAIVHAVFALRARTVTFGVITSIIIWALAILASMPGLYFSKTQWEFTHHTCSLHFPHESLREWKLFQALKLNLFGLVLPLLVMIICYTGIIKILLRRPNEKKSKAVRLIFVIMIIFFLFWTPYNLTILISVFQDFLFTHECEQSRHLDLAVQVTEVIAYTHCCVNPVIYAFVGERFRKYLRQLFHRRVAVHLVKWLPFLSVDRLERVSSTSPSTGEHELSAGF

[13] = molecular target: C-X-C chemokine receptor type 4 (Homo sapiens) (UniProt P61073); assay: Binding affinity against CXCR4 at 25 uM
[14] = AUC (last) in monkey at 7.2 mg/kg, po by LC-MS-MS analysis; format: ADME, organism-based, Macaca mulatta; design: time 0 - last, dose 7.2 mg/kg, route oral; settings: rhesus monkey, plasma
[15] = molecular target: C-C chemokine receptor type 5 (Homo sapiens) (UniProt P51681); assay: Binding affinity against CCR5 at 25 uM
[16] = AUC (last) in mouse at 10 mg/kg, po by LC-MS-MS analysis; format: ADME, organism-based; design: time 0 - last, dose 10 mg/kg, route oral; settings: plasma
[17] = molecular target: T3, C-X-C chemokine receptor type 1 (Homo sapiens) (UniProt P25024); assay: Binding affinity against CXCR1 at 25 uM
T3 sequence (whole entry): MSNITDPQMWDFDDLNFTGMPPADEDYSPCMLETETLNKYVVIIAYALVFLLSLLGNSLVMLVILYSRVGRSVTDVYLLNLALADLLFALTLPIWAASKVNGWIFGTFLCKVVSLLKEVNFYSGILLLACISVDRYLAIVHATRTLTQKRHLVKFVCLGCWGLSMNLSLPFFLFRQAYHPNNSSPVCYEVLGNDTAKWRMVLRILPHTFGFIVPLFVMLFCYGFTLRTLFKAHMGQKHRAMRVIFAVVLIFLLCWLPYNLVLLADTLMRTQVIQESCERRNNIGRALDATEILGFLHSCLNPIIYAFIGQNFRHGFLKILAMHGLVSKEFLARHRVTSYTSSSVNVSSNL

Canis familiaris [18] = assay: Toxicity in anesthetized dog assessed as effect on functional respiratory parameters up to 10 mg/kg, iv; format: organism-based, Canis lupus familiaris; design: dose 10 mg/kg, route intravenous; settings: in vivo
[19] = molecular target: T4, C-C chemokine receptor type 4 (Homo sapiens) (UniProt P51679); assay: Binding affinity against CCR4 at 25 uM
T4 sequence (whole entry): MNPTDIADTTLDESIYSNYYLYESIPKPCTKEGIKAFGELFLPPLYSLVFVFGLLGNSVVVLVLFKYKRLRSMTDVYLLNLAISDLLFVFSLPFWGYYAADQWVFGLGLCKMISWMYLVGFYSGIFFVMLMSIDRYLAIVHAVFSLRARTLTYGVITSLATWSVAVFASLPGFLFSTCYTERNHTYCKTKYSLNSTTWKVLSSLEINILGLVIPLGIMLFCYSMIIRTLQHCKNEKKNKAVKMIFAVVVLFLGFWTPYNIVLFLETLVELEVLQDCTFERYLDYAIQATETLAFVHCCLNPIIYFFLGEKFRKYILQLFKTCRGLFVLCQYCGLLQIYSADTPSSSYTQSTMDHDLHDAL

[20] = AUC (last) in dog at 6.7 mg/kg, po by LC-MS-MS analysis; format: ADME, organism-based, Canis lupus familiaris; design: time 0 - last, dose 6.7 mg/kg, route oral; settings: plasma
Procedure, shortened: (§2)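 Single oral dose of 6.7 mg/kg given to dogs as a suspension/solution in 0.5% methocel vehicle. AUC was taken to the last sampled time point.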

[21] = Cmax in monkey at 7.2 mg/kg, po by LC-MS-MS analysis; format: ADME, organism-based, Macaca mulatta; design: dose 7.2 mg/kg, route oral; settings: rhesus monkey, in vivo
[22] = molecular target: C-C chemokine receptor type 2 (Mus musculus, UniProt P51683); assay: Binding affinity to mouse CCR2
[23] = Cmax in mouse at 10 mg/kg, po by LC-MS-MS analysis; format: ADME, organism-based; design: dose 10 mg/kg, route oral; settings: in vivo
[24] = molecular target: T5, C-X-C chemokine receptor type 2 (Homo sapiens) (UniProt P25025); assay: Binding affinity against CXCR2 at 25 uM
T5 sequence (whole entry): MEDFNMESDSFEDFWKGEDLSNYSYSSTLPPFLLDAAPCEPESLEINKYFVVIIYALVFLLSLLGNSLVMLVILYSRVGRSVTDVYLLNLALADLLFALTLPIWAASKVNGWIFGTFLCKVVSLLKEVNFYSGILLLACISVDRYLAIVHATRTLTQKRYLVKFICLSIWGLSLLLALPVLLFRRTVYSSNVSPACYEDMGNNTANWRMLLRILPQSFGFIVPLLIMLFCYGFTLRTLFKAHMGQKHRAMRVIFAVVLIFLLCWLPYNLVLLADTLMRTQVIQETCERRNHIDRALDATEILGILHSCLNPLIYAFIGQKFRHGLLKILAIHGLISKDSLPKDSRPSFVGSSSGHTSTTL

[25] = molecular target: T6, CX3C chemokine receptor 1 (Homo sapiens) (UniProt P49238); assay: Binding affinity against CX3CR1 at 25 uM
T6 sequence (whole entry): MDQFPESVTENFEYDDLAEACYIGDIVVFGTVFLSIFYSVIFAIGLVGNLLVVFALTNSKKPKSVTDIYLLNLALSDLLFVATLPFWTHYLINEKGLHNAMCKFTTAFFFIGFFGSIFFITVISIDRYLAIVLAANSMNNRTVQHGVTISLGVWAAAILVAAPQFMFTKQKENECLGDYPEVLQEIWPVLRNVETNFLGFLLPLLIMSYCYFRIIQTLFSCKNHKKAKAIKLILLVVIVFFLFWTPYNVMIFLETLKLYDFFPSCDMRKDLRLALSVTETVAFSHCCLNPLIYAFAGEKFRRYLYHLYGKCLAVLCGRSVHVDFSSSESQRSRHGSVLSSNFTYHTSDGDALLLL

[26] = Oral bioavailability in monkey at 7.2 mg/kg by LC-MS-MS analysis; format: ADME, organism-based, Macaca mulatta; settings: rhesus monkey, in vivo
Mus musculus [27] = assay: Antiasthamatic activity in ovalbumin-sensitized mouse model assessed as inhibition of airway eosinophil infiltration at 10 mg/kg, po bid; format: functional
Canis familiaris [28] = assay: Toxicity in anesthetized dog assessed as effect on cardiohemodynamic parameters up to 10 mg/kg, iv; format: organism-based, Canis lupus familiaris; design: dose 10 mg/kg, route intravenous; settings: in vivo
[29] = Oral bioavailability in mouse at 10 mg/kg by LC-MS-MS analysis; format: ADME, organism-based; settings: in vivo
[30] = Oral bioavailability in rat at 10 mg/kg by LC-MS-MS analysis; format: ADME, organism-based; settings: in vivo
[31] = Oral bioavailability in dog at 6.7 mg/kg by LC-MS-MS analysis; format: ADME, organism-based, Canis lupus familiaris; settings: in vivo; procedure, shortened: as §2
[32] = Cmax in dog at 6.7 mg/kg, po by LC-MS-MS analysis; format: ADME, organism-based, Canis lupus familiaris; design: dose 6.7 mg/kg, route oral; settings: in vivo; procedure, shortened: as §2

hERG (KCNH2), sequence (Q12809 whole entry): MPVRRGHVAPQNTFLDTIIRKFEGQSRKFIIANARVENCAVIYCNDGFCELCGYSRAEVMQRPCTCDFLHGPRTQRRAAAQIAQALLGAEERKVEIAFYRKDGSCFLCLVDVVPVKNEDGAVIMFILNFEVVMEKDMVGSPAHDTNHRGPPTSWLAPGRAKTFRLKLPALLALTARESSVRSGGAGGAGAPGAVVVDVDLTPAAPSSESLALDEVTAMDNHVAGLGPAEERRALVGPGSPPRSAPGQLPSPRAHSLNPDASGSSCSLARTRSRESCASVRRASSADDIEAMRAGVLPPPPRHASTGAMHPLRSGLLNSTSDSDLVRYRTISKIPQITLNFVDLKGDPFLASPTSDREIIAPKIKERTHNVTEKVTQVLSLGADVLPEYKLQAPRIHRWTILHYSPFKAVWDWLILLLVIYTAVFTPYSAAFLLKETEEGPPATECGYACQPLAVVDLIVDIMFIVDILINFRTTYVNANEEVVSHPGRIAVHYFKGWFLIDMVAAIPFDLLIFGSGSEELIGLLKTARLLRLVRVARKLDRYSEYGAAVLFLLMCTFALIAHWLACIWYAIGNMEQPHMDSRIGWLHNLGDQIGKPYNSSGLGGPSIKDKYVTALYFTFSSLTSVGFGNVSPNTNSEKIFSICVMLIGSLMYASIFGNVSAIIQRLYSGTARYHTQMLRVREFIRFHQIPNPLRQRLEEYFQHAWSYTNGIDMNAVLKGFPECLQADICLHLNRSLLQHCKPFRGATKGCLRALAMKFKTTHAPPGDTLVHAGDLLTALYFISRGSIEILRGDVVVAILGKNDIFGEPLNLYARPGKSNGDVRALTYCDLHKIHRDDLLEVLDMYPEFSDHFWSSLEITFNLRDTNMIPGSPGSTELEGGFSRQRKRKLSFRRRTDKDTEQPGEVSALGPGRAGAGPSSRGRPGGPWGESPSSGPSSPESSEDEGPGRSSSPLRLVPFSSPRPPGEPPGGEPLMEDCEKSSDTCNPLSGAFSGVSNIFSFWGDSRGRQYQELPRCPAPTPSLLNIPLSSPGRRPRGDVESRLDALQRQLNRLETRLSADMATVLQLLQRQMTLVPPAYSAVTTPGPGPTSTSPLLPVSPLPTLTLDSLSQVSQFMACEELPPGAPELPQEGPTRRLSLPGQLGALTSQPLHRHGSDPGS
Voltage-gated inwardly rectifying potassium channel KCNH2, sequence (Q12809 whole entry): as above
C-C chemokine receptor type 2, sequence (P51683 whole entry): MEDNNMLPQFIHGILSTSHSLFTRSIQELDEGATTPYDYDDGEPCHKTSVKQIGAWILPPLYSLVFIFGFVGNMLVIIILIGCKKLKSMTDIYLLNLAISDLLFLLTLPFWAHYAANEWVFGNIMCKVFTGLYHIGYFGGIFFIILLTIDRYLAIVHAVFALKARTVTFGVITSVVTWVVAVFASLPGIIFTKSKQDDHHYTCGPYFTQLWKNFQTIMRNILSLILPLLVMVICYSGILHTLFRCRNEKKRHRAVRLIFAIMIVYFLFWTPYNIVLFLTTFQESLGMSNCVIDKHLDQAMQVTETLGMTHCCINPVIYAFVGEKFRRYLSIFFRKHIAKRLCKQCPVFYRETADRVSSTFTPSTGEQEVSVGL
C-C chemokine receptor type 5 (Homo sapiens), sequence (P51681 whole entry, looked up): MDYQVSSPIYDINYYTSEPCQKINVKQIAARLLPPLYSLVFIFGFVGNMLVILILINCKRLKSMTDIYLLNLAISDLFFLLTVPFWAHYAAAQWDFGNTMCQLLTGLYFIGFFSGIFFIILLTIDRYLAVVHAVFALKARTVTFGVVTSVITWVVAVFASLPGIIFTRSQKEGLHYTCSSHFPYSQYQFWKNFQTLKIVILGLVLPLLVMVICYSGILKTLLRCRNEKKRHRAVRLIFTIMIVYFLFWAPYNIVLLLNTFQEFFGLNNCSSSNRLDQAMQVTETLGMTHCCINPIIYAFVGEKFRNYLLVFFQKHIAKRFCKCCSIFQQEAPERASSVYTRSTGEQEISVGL
C-X-C chemokine receptor type 4 (Homo sapiens), sequence (P61073 whole entry): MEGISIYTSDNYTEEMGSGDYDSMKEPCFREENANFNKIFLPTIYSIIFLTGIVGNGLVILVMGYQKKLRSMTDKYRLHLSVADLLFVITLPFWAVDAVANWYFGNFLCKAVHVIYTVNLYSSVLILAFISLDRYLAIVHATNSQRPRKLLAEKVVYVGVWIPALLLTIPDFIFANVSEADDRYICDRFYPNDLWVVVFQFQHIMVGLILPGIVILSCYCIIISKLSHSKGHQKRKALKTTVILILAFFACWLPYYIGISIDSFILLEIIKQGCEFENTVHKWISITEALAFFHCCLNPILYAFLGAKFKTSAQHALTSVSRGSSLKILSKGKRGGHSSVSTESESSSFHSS

Cc1ccc([C@]2(O)CC[C@H](N3CC(NC(=O)CNC(=O)c4cccc(C(F)(F)F)c4)C3)CC2)cn1
Activity (Cavia porcellus [1]): 13% | Activity (Cavia porcellus [2]): Dose-dependent effect

COc1ccc([C@]2(O)CC[C@H](N3CC(NC(=O)CNC(=O)c4cccc(C(F)(F)F)c4)C3)CC2)cn1
Activity (Cavia porcellus [1]): 6% | Activity (Cavia porcellus [2]): Dose-dependent effect

COc1ccc([C@]2(O)CC[C@H](N3CC(NC(=O)CNC(=O)c4cccc(C(F)(F)F)c4)C3)CC2)nc1
IC50 [3]: 25 µM | inhibition at 5 min, 3 µM (hERG (KCNH2)): 30%

Cc1cnc([C@]2(O)CC[C@H](N3CC(NC(=O)CNC(=O)c4cccc(C(F)(F)F)c4)C3)CC2)s1
Activity (Cavia porcellus [1]): 15%

CC(C)c1ncc([C@]2(O)CC[C@H](N3CC(NC(=O)CNC(=O)c4cccc(C(F)(F)F)c4)C3)CC2)s1
Activity (Cavia porcellus [4]): Non-toxic | concentration [5]: 10 µM | IC50 [3]: > 50 µM | inhibition at 5 min, 3 µM (hERG (KCNH2)): 35%

CC(C)Oc1ncc([C@]2(O)CC[C@H](N3CC(NC(=O)CNC(=O)c4cccc(C(F)(F)F)c4)C3)CC2)s1
Activity (Cavia porcellus [4]): Non-toxic | concentration [5]: 3 µM | IC50 [3]: 28 µM | inhibition at 5 min, 3 µM (hERG (KCNH2)): 49%

CSc1ncc([C@]2(O)CC[C@H](N3CC(NC(=O)CNC(=O)c4cccc(C(F)(F)F)c4)C3)CC2)s1
IC50 [3]: 6 µM | inhibition at 5 min, 3 µM (hERG (KCNH2)): 77%

O=C(CNC(=O)c1cccc(C(F)(F)F)c1)NC1CN([C@H]2CC[C@@](O)(c3cncs3)CC2)C1 [JNJ-41443532]
Cmax [6]: 100 ng/mL | ED50 (Mus musculus [7]): 3 mg/kg | inhibition (Mus musculus [7]): Dose-dependent effect | AUC(0-t) [8]: 416 ng·h/mL | Activity (Cavia porcellus [4]): Non-toxic | Activity (Canis familiaris [9]): Non-toxic | concentration [5]: 26 µM | Activity (Canis familiaris [10]): Non-toxic | inhibition [11]: inactive | inhibition [12]: inactive | inhibition [13]: inactive | AUC(0-t) [14]: 3060 ng·h/mL | inhibition [15]: inactive | AUC(0-t) [16]: 204 ng·h/mL | inhibition [17]: inactive | Activity (Canis familiaris [18]): Non-toxic | inhibition [19]: inactive | AUC(0-t) [20]: 5890 ng·h/mL | Cmax [21]: 740 ng/mL | Ki [22]: 9.6 µM | Cmax [23]: 74 ng/mL | inhibition [24]: inactive | inhibition [25]: inactive | bioavailability [26]: 25.4% | inhibition in vivo at 10 mg/kg (Mus musculus [27]): 89% | Activity (Canis familiaris [28]): Non-toxic | bioavailability [29]: 19% | bioavailability [30]: 15.3% | bioavailability [31]: 70.2% | Cmax [32]: 1620 ng/mL
